Data from ChEMBL document CHEMBL1221355, “Substituted biaryl pyrazoles as sodium channel blockers” (Bioorg Med Chem Lett, 2010).

Assays:
[1] = target: T1, Sodium channel protein type 9 subunit alpha (Homo sapiens, UniProt Q15858); experiment: Inhibition of human Nav 1.7 channel by voltage-ion-probe-reader
Procedure, shortened: (§1)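 Functional membrane-potential FRET assay on voltage-gated hNav1.7, read on a voltage-ion-probe reader (VIPR). Results given as IC50 or as percent inhibition at 10 μM.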
Target sequence in this assay (Q15858 whole entry): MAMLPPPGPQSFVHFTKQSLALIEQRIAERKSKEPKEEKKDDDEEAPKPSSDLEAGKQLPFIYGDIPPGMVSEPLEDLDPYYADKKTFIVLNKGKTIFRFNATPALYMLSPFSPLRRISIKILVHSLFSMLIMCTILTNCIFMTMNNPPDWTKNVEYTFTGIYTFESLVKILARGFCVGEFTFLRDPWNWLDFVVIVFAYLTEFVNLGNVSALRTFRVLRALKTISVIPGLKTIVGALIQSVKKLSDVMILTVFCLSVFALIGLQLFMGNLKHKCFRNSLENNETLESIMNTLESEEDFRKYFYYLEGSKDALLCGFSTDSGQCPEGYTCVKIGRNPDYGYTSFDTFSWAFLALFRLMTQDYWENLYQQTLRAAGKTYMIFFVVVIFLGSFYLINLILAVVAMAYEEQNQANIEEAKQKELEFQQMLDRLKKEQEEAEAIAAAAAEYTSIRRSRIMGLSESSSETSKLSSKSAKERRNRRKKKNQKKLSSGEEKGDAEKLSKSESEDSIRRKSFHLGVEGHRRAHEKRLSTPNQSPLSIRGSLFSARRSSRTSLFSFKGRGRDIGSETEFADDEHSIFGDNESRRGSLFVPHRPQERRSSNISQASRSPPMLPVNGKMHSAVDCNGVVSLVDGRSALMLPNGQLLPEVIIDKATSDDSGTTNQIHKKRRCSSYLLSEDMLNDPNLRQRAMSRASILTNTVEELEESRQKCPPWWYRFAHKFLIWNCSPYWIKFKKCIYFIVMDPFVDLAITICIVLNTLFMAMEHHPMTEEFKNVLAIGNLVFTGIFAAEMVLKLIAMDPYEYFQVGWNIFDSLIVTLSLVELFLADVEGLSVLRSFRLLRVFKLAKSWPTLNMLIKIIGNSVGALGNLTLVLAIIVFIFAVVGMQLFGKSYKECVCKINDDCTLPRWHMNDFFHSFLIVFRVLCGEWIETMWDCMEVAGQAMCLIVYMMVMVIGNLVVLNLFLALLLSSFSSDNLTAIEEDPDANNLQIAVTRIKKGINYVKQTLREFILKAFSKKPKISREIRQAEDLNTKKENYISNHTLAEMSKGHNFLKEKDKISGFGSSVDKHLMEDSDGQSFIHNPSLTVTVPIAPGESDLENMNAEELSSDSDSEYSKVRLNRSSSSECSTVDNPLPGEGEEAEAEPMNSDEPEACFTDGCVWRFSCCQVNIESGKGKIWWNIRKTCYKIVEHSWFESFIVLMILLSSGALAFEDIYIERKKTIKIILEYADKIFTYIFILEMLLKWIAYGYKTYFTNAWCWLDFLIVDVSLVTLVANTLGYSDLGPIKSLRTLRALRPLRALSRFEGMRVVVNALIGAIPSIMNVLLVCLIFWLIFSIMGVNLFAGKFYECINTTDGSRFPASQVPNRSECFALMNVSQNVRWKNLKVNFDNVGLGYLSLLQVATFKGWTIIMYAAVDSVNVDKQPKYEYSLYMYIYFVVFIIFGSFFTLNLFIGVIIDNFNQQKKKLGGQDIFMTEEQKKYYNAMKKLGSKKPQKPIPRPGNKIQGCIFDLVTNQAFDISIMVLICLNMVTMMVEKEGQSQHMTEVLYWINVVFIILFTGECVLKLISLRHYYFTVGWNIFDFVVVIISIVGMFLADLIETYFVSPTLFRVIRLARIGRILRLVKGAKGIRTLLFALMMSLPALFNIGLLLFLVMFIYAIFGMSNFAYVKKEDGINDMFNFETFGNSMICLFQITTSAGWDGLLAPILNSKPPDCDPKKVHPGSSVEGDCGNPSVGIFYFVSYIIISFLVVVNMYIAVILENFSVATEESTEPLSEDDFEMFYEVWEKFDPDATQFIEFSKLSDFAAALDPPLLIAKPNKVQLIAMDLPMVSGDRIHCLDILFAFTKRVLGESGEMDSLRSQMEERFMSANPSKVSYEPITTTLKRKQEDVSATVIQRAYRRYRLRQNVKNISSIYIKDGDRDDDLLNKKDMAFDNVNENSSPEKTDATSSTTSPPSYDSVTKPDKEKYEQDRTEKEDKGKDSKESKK

hERG (KCNH2) = hERG (KCNH2) (Homo sapiens, UniProt Q12809); experiment: Displacement of [35S][…] from human ERG channel at 10 uM
hERG (KCNH2), sequence (Q12809 whole entry): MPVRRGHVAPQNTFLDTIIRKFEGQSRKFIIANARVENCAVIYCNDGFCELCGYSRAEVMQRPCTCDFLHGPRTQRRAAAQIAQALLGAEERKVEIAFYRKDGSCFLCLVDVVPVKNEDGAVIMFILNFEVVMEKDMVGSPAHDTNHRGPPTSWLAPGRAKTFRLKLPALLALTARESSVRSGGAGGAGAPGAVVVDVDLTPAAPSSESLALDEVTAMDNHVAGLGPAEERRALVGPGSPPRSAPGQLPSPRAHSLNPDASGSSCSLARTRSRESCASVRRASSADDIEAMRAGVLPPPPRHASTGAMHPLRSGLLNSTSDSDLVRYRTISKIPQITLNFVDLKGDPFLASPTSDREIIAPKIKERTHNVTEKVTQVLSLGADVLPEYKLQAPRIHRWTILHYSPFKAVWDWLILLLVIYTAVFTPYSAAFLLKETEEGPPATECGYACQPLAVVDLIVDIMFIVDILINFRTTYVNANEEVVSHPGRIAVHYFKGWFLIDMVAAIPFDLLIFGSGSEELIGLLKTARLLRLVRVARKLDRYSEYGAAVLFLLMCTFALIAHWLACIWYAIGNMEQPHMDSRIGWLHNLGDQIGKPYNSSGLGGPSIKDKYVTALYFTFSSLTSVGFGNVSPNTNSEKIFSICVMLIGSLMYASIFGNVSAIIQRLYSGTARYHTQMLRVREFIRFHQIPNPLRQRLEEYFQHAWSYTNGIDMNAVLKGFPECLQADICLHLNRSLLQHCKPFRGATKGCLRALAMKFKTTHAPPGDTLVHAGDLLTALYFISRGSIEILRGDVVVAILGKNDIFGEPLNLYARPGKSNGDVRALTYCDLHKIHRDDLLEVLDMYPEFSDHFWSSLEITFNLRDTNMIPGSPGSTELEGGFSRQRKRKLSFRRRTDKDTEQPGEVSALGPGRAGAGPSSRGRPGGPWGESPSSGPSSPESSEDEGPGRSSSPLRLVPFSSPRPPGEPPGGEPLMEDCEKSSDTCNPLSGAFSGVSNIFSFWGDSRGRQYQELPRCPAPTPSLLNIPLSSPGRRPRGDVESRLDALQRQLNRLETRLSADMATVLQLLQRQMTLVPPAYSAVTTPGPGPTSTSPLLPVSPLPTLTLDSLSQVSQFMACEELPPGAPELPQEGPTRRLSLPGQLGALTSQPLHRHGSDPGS
Procedure, shortened: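 hERG binding assay measuring displacement of 35S-labeled MK-0499, a known hERG blocker. Test compound at 10 μM; result expressed as percent inhibition of binding.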

Rattus norvegicus [2] = experiment: Antiallodynic activity in rat spinal nerve ligation model of neuropathic pain assessed as reversal of allodynia at 10 mg/kg, po after 4 hrs; format: functional
Procedure, shortened: (§2)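 Rat spinal nerve ligation (Chung) neuropathic pain model; compound given orally as a single dose (10 or 30 mg/kg). Allodynia reversal read at 2 h and 4 h after dosing, expressed as percent reversal.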

Rattus norvegicus [3] = experiment: Antiallodynic activity in rat spinal nerve ligation model of neuropathic pain assessed as reversal of allodynia at 10 mg/kg, po after 2 hrs; format: functional; procedure, shortened: as §2
[4] = target: T1, Sodium channel protein type 9 subunit alpha; experiment: Inhibition of human Nav 1.7 channel by electrophysiology
Target sequence in this assay (Q15858 whole entry): as the sequence (Q15858 whole entry) above

[5] = Half life in rat; format: ADME, organism-based; conditions: in vivo
Canis familiaris = organism: Canis familiaris; experiment: Plasma clearance in dog; format: ADME, organism-based, Canis lupus familiaris; conditions: in vivo
[6] = Volume of distribution in rat; format: ADME, organism-based; conditions: in vivo
Rattus norvegicus [7] = experiment: Neurotoxicity in rat assessed as effect on motor coordination by measuring reduced latency at 30 mg/kg, po by rotarod test; format: toxicity, organism-based; set-up: dose 30 mg/kg, route oral; conditions: in vivo
Procedure, shortened: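 Rat rotarod test of motor coordination after oral dosing (30 or 100 mg/kg). Read-out is latency on the rotarod.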

Liver microsomes [8] = experiment: Metabolic stability in rat liver microsomes after 60 mins; format: functional; conditions: Microsome
Procedure, shortened: (§3)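 Compound incubated for 60 min with liver microsomal preparations. Conversion to the carboxylic acid metabolite formed by carboxamide hydrolysis was followed.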

[9] = Oral bioavailability in rat; format: ADME, organism-based; conditions: in vivo
Rattus norvegicus [10] = experiment: Antiallodynic activity in rat spinal nerve ligation model of neuropathic pain assessed as reversal of allodynia at 30 mg/kg, po after 2 hrs; format: functional; procedure, shortened: as §2
Mus musculus = experiment: Anticonvulsant activity in mouse assessed as protection against maximal electric shock-induced tonic seizures at 10 mg/kg, po after 4 hrs; format: functional
Procedure, shortened: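 Mouse maximal electroshock (MES) seizure model. Oral dose 10 mg/kg, given 4 h before the shock. Read-out is protection from tonic seizures, expressed as percent.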

Cytochrome P450 2C9 = Cytochrome P450 2C9 (Homo sapiens, UniProt P11712); experiment: Inhibition of CYP2C9; format: ADME
Cytochrome P450 2C9, sequence (P11712 whole entry): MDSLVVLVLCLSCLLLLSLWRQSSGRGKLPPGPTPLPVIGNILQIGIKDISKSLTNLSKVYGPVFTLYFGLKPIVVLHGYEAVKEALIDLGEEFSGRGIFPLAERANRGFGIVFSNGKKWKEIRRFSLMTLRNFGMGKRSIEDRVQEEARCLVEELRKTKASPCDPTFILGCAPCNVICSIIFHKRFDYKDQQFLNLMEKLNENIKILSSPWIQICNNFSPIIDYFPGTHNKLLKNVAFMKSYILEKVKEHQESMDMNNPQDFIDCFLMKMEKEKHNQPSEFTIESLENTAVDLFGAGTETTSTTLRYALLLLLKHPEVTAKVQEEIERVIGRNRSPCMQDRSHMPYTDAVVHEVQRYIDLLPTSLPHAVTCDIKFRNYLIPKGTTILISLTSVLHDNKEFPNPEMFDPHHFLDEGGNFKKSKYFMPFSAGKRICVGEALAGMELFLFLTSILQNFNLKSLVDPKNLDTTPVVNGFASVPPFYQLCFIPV

Rattus norvegicus [11] = experiment: Antiallodynic activity in rat spinal nerve ligation model of neuropathic pain assessed as reversal of mechanical allodynia at 3 mg/kg, po bid for 2 days measured after 4 hrs post final dose; format: functional
Procedure, shortened: (§4)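 Rat spinal nerve ligation (Chung) model; oral dosing at 3 mg/kg bid for 2 days. Reversal of mechanical allodynia read at 2 h and 4 h, expressed as percent reversal; significance given as p values.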

[12] = Oral bioavailability dog; format: ADME, organism-based, Canis lupus familiaris; conditions: in vivo
[13] = target: T2, Nuclear receptor subfamily 1 group I member 2 (Homo sapiens, UniProt O75469); experiment: Induction of human PXR by induction assay
T2 sequence (O75469 whole entry): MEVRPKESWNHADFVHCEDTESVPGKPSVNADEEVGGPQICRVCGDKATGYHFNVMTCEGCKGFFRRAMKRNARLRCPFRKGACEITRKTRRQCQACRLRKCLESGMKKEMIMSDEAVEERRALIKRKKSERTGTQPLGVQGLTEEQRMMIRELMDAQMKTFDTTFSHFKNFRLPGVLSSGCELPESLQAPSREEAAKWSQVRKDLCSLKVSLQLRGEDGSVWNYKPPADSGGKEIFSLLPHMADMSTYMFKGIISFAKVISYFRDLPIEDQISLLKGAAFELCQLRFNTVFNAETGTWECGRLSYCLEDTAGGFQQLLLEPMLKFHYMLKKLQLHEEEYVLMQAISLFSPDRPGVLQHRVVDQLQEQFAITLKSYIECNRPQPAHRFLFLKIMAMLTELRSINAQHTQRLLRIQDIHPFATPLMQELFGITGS

Rattus norvegicus [14] = organism: Rattus norvegicus; experiment: Plasma clearance in rat; format: ADME, organism-based; conditions: in vivo
Rattus norvegicus [15] = experiment: Antiallodynic activity in rat spinal nerve ligation model of neuropathic pain assessed as reversal of mechanical allodynia at 3 mg/kg, po bid for 2 days measured after 2 hrs post final dose; format: functional; procedure, shortened: as §4
Liver microsomes [16] = experiment: Metabolic stability in human liver microsomes after 60 mins; format: functional; conditions: Microsome; procedure, shortened: as §3
Cytochrome P450 3A4 = Cytochrome P450 3A4 (Homo sapiens, UniProt P08684); experiment: Inhibition of CYP3A4; format: ADME
Cytochrome P450 3A4, sequence (P08684 whole entry): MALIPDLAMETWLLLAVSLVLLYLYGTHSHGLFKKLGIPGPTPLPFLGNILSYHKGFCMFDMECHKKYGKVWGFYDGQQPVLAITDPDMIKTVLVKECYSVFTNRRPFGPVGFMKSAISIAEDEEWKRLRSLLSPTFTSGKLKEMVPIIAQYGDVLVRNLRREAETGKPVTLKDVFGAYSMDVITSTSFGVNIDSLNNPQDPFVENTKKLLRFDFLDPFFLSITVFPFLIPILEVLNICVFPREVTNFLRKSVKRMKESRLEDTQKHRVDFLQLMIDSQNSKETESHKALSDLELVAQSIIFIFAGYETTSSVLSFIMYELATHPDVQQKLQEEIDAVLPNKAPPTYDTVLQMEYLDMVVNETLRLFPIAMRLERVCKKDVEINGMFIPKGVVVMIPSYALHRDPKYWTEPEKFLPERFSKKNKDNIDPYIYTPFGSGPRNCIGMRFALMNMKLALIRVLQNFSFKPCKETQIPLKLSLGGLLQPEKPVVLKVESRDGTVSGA

[17] = Volume of distribution in dog; format: ADME, organism-based, Canis lupus familiaris; conditions: in vivo
Macaca mulatta = organism: Macaca mulatta; experiment: Metabolic stability in monkey liver microsomes after 60 mins; format: functional; conditions: Microsome; procedure, shortened: as §3
Cytochrome P450 2D6 = Cytochrome P450 2D6 (Homo sapiens, UniProt P10635); experiment: Inhibition of CYP2D6; format: ADME
Cytochrome P450 2D6, sequence (P10635 whole entry): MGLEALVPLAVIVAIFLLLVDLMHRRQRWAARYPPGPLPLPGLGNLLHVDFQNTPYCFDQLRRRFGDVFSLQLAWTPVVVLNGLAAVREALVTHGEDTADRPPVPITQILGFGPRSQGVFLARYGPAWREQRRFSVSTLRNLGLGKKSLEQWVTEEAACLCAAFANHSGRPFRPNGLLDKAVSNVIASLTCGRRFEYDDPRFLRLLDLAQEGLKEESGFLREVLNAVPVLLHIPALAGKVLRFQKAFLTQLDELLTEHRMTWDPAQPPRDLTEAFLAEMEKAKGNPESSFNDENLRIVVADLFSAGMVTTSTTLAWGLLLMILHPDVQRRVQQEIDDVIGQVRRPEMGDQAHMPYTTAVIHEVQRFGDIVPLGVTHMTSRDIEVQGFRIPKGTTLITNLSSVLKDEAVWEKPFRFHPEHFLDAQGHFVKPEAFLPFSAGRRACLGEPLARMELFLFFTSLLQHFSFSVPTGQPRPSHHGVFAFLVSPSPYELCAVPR

Liver = experiment: Metabolic stability in dog liver microsomes after 60 mins; format: functional; conditions: Canis lupus familiaris, Microsome; procedure, shortened: as §3
[18] = Half life in dog; format: ADME, organism-based, Canis lupus familiaris; conditions: in vivo
Rattus norvegicus [19] = experiment: Antiallodynic activity in rat spinal nerve ligation model of neuropathic pain assessed as reversal of allodynia at 30 mg/kg, po after 4 hrs; format: functional; procedure, shortened: as §2
[20] = Clearance in rat plasma at 1 mg/kg, ip; format: ADME, organism-based; set-up: dose 1 mg/kg, route intraperitoneal
[21] = target: T1, Sodium channel protein type 9 subunit alpha; experiment: Inhibition of human Nav 1.7 channel at 10 uM by voltage-ion-probe-reader; procedure, shortened: as §1
Target sequence in this assay (Q15858 whole entry, looked up): as the sequence (Q15858 whole entry) above

SMILES: Cc1cc(C(N)=O)nn1-c1cccc(-c2c(F)cccc2C(F)(F)F)c1
- IC50 [1]: 71 nM
- inhibition at 10 µM (hERG (KCNH2)): 74%
- Activity (Rattus norvegicus [2]): 2%
- Activity (Rattus norvegicus [3]): 12%

SMILES: Cc1cc(C(N)=O)nn1-c1cccc(-c2cc(F)ccc2C(F)(F)F)c1
- IC50 [1]: 412 nM
- inhibition at 10 µM (hERG (KCNH2)): 41%

SMILES: Cc1cc(C(N)=O)nn1-c1cccc(-c2c(C(F)(F)F)cccc2C(F)(F)F)c1
- IC50 [1]: 41 nM
- inhibition at 10 µM (hERG (KCNH2)): 67%
- Activity (Rattus norvegicus [2]): 6%
- Activity (Rattus norvegicus [3]): 16%

SMILES: NC(=O)c1nc(-c2cccc(-c3ccccc3OC(F)(F)F)c2)cs1
- Ki [4]: 15 nM

SMILES: Cc1cc(C(N)=O)nn1-c1cccc(-c2ccc(C(F)(F)F)cc2C(F)(F)F)c1
- half-life [5]: 2 h
- clearance (Canis familiaris): 16 mL/min/kg
- Vd [6]: 3.1 L/kg
- Activity (Rattus norvegicus [7]): Not Active
- Stability (Liver microsomes [8]): Unstable
- IC50 [1]: 426 nM
- bioavailability [9]: 55%
- Activity (Rattus norvegicus [10]): 69%
- Activity (Mus musculus): 90%
- IC50 (Cytochrome P450 2C9): 9000 nM
- Activity (Rattus norvegicus [11]): 87%
- bioavailability [12]: 50%
- IC50 [13]: > 25000 nM
- clearance (Rattus norvegicus [14]): 11 mL/min/kg
- Activity (Rattus norvegicus [15]): 80%
- inhibition at 10 µM (hERG (KCNH2)): 53%
- Stability (Liver microsomes [16]): Stable
- IC50 (Cytochrome P450 3A4): > 100000 nM
- Vd [17]: 1.43 L/kg
- Stability (Macaca mulatta): Stable
- Activity (Rattus norvegicus [2]): 32%
- IC50 (Cytochrome P450 2D6): > 100000 nM
- Stability (Liver): Stable
- half-life [18]: 1.4 h
- Activity (Rattus norvegicus [3]): 35%
- Activity (Rattus norvegicus [19]): 55%

SMILES: NC(=O)c1ccn(-c2cccc(-c3ccccc3OC(F)(F)F)c2)n1
- IC50 [1]: 65 nM
- inhibition at 10 µM (hERG (KCNH2)): 51%

SMILES: Cc1cc(C(N)=O)nn1-c1cccc(-c2ccc(Cl)cc2C(F)(F)F)c1
- IC50 [1]: 243 nM
- inhibition at 10 µM (hERG (KCNH2)): 45%
- Activity (Rattus norvegicus [2]): 0%
- Activity (Rattus norvegicus [3]): 8%

SMILES: NC(=O)n1ccc(-c2ccc(Oc3ccc(Cl)cc3F)cc2)n1
- Ki [4]: 13 nM

SMILES: CC(C)(C)c1cc(C(N)=O)nn1-c1cccc(-c2ccccc2OC(F)(F)F)c1
- IC50 [1]: 1370 nM

SMILES: Cc1cc(C(N)=O)nn1-c1cccc(-c2ccccc2C(F)(F)F)c1
- IC50 [1]: 163 nM
- inhibition at 10 µM (hERG (KCNH2)): 68%
- Activity (Rattus norvegicus [2]): 19%
- Activity (Rattus norvegicus [3]): 14%

SMILES: NC(=O)n1ccc(-c2ccc(-c3ccccc3Cl)cc2)n1
- Ki [4]: 111 nM
- CL/F [20]: 125 mL/min/kg

SMILES: Cc1cc(C(N)=O)nn1-c1cccc(-c2ccccc2Cl)c1
- IC50 [1]: 738 nM
- inhibition at 10 µM (hERG (KCNH2)): 8%

SMILES: Cc1cc(C(N)=O)nn1-c1cccc(-c2cc(C(F)(F)F)ccc2C(F)(F)F)c1
- IC50 [1]: 272 nM
- IC50 (Cytochrome P450 2C9): 2600 nM
- inhibition at 10 µM (hERG (KCNH2)): 51%
- IC50 (Cytochrome P450 3A4): 51000 nM
- Activity (Rattus norvegicus [2]): 35%
- IC50 (Cytochrome P450 2D6): 33000 nM
- Activity (Rattus norvegicus [3]): 39%

SMILES: Cc1cc(C(N)=O)nn1-c1cccc(-c2cccc(F)c2C(F)(F)F)c1
- IC50 [1]: 781 nM
- inhibition at 10 µM (hERG (KCNH2)): 73%

SMILES: Cc1cc(C(N)=O)nn1-c1cccc(-c2ccccc2OCC(F)(F)C(F)(F)F)c1
- IC50 [1]: 128 nM
- inhibition at 10 µM (hERG (KCNH2)): 49%
- Activity (Rattus norvegicus [2]): 9%
- Activity (Rattus norvegicus [3]): 15%

SMILES: Cc1cc(C(N)=O)nn1-c1cc(-c2ccccc2OC(F)(F)F)ccc1F
- IC50 [1]: 222 nM
- inhibition at 10 µM (hERG (KCNH2)): 62%
- Activity (Rattus norvegicus [2]): 8%
- Activity (Rattus norvegicus [3]): 17%

SMILES: NC(=O)c1cc(N)n(-c2cccc(-c3ccccc3OC(F)(F)F)c2)n1
- IC50 [1]: 111 nM
- inhibition at 10 µM (hERG (KCNH2)): 44%

SMILES: Cc1cc(C(N)=O)nn1-c1ccc(F)c(-c2ccccc2OC(F)(F)F)c1
- IC50 [1]: 162 nM
- inhibition at 10 µM (hERG (KCNH2)): 66%

SMILES: Cc1cc(C(N)=O)nn1-c1cccc(-c2ccccc2OC(F)(F)F)c1
- IC50 [1]: 224 nM
- inhibition at 10 µM (hERG (KCNH2)): 6%
- Activity (Rattus norvegicus [2]): 11%
- Activity (Rattus norvegicus [3]): 33%

SMILES: NC(=O)n1ccc(-c2cccc(-c3ccccc3Cl)c2)n1
- Ki [4]: 18 nM
- CL/F [20]: 123 mL/min/kg

SMILES: Cc1cc(C(N)=O)nn1-c1cccc(-c2cc(C(F)(F)F)cc(C(F)(F)F)c2)c1
- inhibition [21]: 17%

SMILES: NC(=O)c1cc(-c2cccc(-c3ccccc3OC(F)(F)F)c2)n[nH]1
- IC50 [1]: 508 nM
- inhibition at 10 µM (hERG (KCNH2)): 94%

SMILES: Cc1cc(C(N)=O)nn1-c1ccc(OC(F)(F)F)c(-c2ccccc2OC(F)(F)F)c1
- IC50 [1]: 373 nM
- inhibition at 10 µM (hERG (KCNH2)): 77%

SMILES: Cc1cc(C(N)=O)nn1-c1cccc(-c2ccccc2OCC(F)(F)F)c1
- IC50 [1]: 187 nM
- inhibition at 10 µM (hERG (KCNH2)): 43%
- Activity (Rattus norvegicus [2]): 4%
- Activity (Rattus norvegicus [3]): 18%

SMILES: Cc1cc(C(N)=O)nn1-c1cccc(-c2ccccc2Oc2ccccc2)c1
- IC50 [1]: 875 nM
- inhibition at 10 µM (hERG (KCNH2)): 13%
